{"source": "ChEMBL document CHEMBL1240364", "about": "“Ex vivo comparison of microbicide efficacies for preventing HIV-1 genomic integration in intraepithelial vaginal cells” (Antimicrob Agents Chemother, 2010)", "key": {"[1]": {"system": "Human immunodeficiency virus 1", "test": "Antiviral activity against HIV1 isolate M1 infected in human vaginal intraepithelial cells assessed as decrease in viral genomic integration at 1 uM after 48 hrs by multiplex PCR assay", "type": "functional", "parameters": "scale not given: the % may be the effect or the level left", "method_in_brief": "(§1)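 Vaginal epithelial sheets from two donors, EDTA-isolated and calcium-replenished, were preincubated with compound and then spinoculated with 100 ng/ml Gag p24 of primary mucosal isolate HIV-1M1 for 2 h at 1,200 × g. After 48 h culture, integration was measured by multiplex Alu-LTR/β-actin nested real-time PCR and expressed relative to untreated infection.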"}, "[2]": {"system": "Human immunodeficiency virus 1", "test": "Antiviral activity against HIV1 JRCSF infected in human vaginal intraepithelial cells assessed as viral genomic integration relative to control at 1 uM by singleplex PCR assay", "details": "Human immunodeficiency virus 1, JRCSF ISOLATE"}, "[3]": {"system": "Human immunodeficiency virus 1", "test": "Antiviral activity against HIV1 JRCSF infected in human vaginal intraepithelial cells assessed as decrease in viral genomic integration at 30 uM by multiplex PCR assay", "type": "functional, JRCSF ISOLATE", "parameters": "scale not given: the % may be the effect or the level left", "method_in_brief": "(§2)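 EDTA-separated vaginal epithelial sheets, calcium-replenished, pretreated 1 h with a single compound concentration, then spinoculated with 100 ng/ml Gag p24 HIV-1JRCSF (2 h, 1,200 × g) and cultured 48 h at 37°C. Integrated DNA measured by Alu-LTR nested real-time PCR against an ACH-2 standard curve, with β-actin normalization run either in separate wells (singleplex) or in the same wells (multiplex). Quadruplicate PCRs; integration relative to untreated infection.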"}, "[4]": {"system": "Human immunodeficiency virus 1", "test": "Antiviral activity against HIV1 JRCSF infected in human vaginal epithelium assessed as inhibition of viral genomic integration by titration assay", "type": "functional", "details": "for IC50: Human immunodeficiency virus 1, JRCSF ISOLATE; for Activity: JRCSF ISOLATE", "method_in_brief": "(§3)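 Vaginal epithelial sheets separated from stroma with 5 mM EDTA overnight at 4°C, replenished 1 h with 5 mM CaCl2. Pretreated with compound titrations for 1 h, then spinoculated with 100 ng/ml Gag p24 HIV-1JRCSF for 2 h at 1,200 × g. Sheets washed and cultured 2–3 days at 37°C. Emigrated cells and sheets pooled; Alu-LTR nested real-time PCR run in quadruplicate. Integration expressed relative to untreated infection; IC50 by nonlinear regression.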"}, "[5]": {"system": "Human immunodeficiency virus 1", "test": "Antiviral activity against HIV1 JRCSF infected in human vaginal intraepithelial cells assessed as viral genomic integration relative to control at 30 uM by singleplex PCR assay", "details": "Human immunodeficiency virus 1, JRCSF ISOLATE"}, "[6]": {"system": "Human immunodeficiency virus 1", "test": "Antiviral activity against HIV1 JRCSF infected in human vaginal intraepithelial cells assessed as decrease in viral genomic integration at 0.223 uM by multiplex PCR assay", "type": "functional, JRCSF ISOLATE", "parameters": "scale not given: the % may be the effect or the level left", "method_in_brief": "as §2"}, "[7]": {"system": "Human immunodeficiency virus 1", "test": "Antiviral activity against HIV1 isolate M1 infected in human vaginal intraepithelial cells assessed as decrease in viral genomic integration at 0.223 uM after 48 hrs by multiplex PCR assay", "type": "functional", "parameters": "scale not given: the % may be the effect or the level left", "method_in_brief": "as §1"}, "[8]": {"system": "Human immunodeficiency virus 1", "test": "Antiviral activity against HIV1 JRCSF infected in human vaginal epithelium leukocytes assessed as inhibition of viral genomic integration by titration assay", "type": "functional, cell-based", "details": "JRCSF ISOLATE", "method_in_brief": "as §3"}, "[9]": {"system": "Human immunodeficiency virus 1", "test": "Antiviral activity against HIV1 JRCSF infected in PHA-activated human T cells assessed as inhibition of viral genomic integration by titration assay", "type": "functional, cell-based", "details": "T-cell", "method_in_brief": "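PBMC from two blood donors activated 2 days with 0.4 μg/ml PHA; 100,000 lymphoblasts per well pretreated in duplicate with a concentration series for 1 h at room temperature, infected with 200 ng/ml Gag p24 HIV-1JRCSF for 2 h, washed, cultured 48 h at 37°C in medium with 50 U/ml IL-2. Integrated DNA measured by Alu-LTR nested real-time PCR; IC50 from nonlinear regression.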"}, "[10]": {"system": "Human immunodeficiency virus 1", "test": "Antiviral activity against HIV1 JRCSF infected in human intraepithelial leukocytes assessed as decrease viral integration at 0.5 ug/ml by titration assay", "type": "functional, JRCSF ISOLATE", "parameters": "scale not given: the % may be the effect or the level left", "method_in_brief": "as §3"}, "[11]": {"system": "Human immunodeficiency virus 1", "test": "Antiviral activity against HIV1 JRCSF infected in human intraepithelial leukocytes assessed as decrease viral integration at 0.1 ug/ml by titration assay", "type": "functional, JRCSF ISOLATE", "parameters": "scale not given: the % may be the effect or the level left", "method_in_brief": "as §3"}, "[12]": {"system": "Human immunodeficiency virus 1", "test": "Antiviral activity against HIV1 JRCSF infected in human vaginal epithelium mucosa assessed as decrease viral integration at 10 ng/ml by titration assay", "type": "functional", "details": "Human immunodeficiency virus 1, JRCSF ISOLATE", "method_in_brief": "as §3"}, "[13]": {"system": "Human immunodeficiency virus 1", "test": "Antiviral activity against HIV1 JRCSF infected in human vaginal intraepithelial cells assessed as viral genomic integration relative to control at 0.223 uM by singleplex PCR assay", "details": "Human immunodeficiency virus 1, JRCSF ISOLATE"}, "[14]": {"system": "Human immunodeficiency virus 1", "test": "Antiviral activity against HIV1 JRCSF infected in human vaginal intraepithelial cells assessed as decrease in viral genomic integration at 1 uM by singleplex PCR assay", "type": "functional, JRCSF ISOLATE", "parameters": "scale not given: the % may be the effect or the level left", "method_in_brief": "as §2"}}}
{"molecule": "c1cc(CN2CCCNCCNCCCNCC2)ccc1CN1CCCNCCNCCCNCC1", "note": "[PLERIXAFOR]", "values": [{"measurement": "Activity", "setting": "[1]", "value": 117, "unit": "%"}, {"measurement": "level, % of control at 1 µM", "setting": "[2]", "value": 177, "unit": "%"}]}
{"molecule": "Cc1ccc(-c2ccc3c(c2)C=C(C(=O)Nc2ccc(C[N+](C)(C)C4CCOCC4)cc2)CCC3)cc1.[Cl-]", "values": [{"measurement": "Activity", "setting": "[3]", "value": 8.6, "unit": "%"}, {"measurement": "Activity", "setting": "[1]", "value": "<2", "unit": "%"}, {"measurement": "IC50", "setting": "[4]", "value": 5.84, "unit": "nM"}, {"measurement": "Activity", "setting": "[4]", "value": "Dose-dependent effect"}, {"measurement": "level, % of control at 30 µM", "setting": "[5]", "value": 10, "unit": "%"}]}
{"molecule": "enfuvirtide", "values": [{"measurement": "Activity", "setting": "[6]", "value": 6, "unit": "%"}, {"measurement": "Activity", "setting": "[7]", "value": "<2", "unit": "%"}, {"measurement": "Activity", "setting": "[8]", "value": "Dose-dependent effect"}, {"measurement": "IC50", "setting": "[9]; Human immunodeficiency virus 1, JRCSF ISOLATE", "value": 7.57, "unit": "nM"}, {"measurement": "Activity", "setting": "[9]; JRCSF ISOLATE", "value": "Dose-dependent effect"}, {"measurement": "Activity", "setting": "[10]", "value": 30.4, "unit": "%"}, {"measurement": "Activity", "setting": "[11]", "value": 1.92, "unit": "%"}, {"measurement": "inhibition at 0.01 µg/mL", "setting": "[12]", "value": "> 80", "unit": "%"}, {"measurement": "level, % of control at 0.223 µM", "setting": "[13]", "value": 8, "unit": "%"}]}
{"molecule": "[N-]=[N+]=NCc1cccc(C(=O)/C=C(\\O)C(=O)O)c1", "values": [{"measurement": "Activity", "setting": "[14]", "value": 8.4, "unit": "%"}, {"measurement": "IC50", "setting": "[4]", "value": 190, "unit": "nM"}, {"measurement": "Activity", "setting": "[4]", "value": "Dose-dependent effect"}]}
